pEC50, pIC50: −log10 of the molar value. Activity calls are given as the source filed them. No cut-off for these calls is given here.
What was measured:
[1] = system: MCF7; experiment: Antiproliferative activity against human MCF7 cells after 24 hrs by SRB assay; format: functional, cell-based; conditions: MCF7, 24 h
How it was run: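 MCF-7 cells are grown for 24 h with or without drug, then for a further 48 h. Total cell protein is measured by sulforhodamine B staining, and the IC₅₀ is derived from it.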

[2] = Inhibition of tubulin polymerization by turbidimetry
How it was run: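 Tubulin at 10 µM (1.0 mg/mL). Polymerization followed turbidimetrically at 350 nm in temperature-controlled spectrophotometers.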

[3] = Displacement of [3H]colchicine from tubulin at 50 uM by turbidimetry; conditions: in the assay text read “by DEAE-cellulose filter method” for “by turbidimetry”
How it was run: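 Binding of [³H]colchicine to tubulin (1.0 µM, 0.1 mg/mL) is measured by the DEAE-cellulose filter method. The radioligand is at 5.0 µM and test agents at 5 or 50 µM. Each is run in triplicate.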

[4] = Inhibition of tubulin in rat A10 cells assessed as induction of cellular microtubule disassembly after 18 hrs by indirect immunofluorescence technique; format: cell-based; conditions: A10, 18 h
How it was run: (§1)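 A-10 cells plated on glass coverslips and treated with compound at varying concentrations for 18 h. After fixation, microtubules immunostained with a β-tubulin antibody (indirect immunofluorescence) and nuclei stained with DAPI. Read by fluorescence microscopy. Percentage of cellular microtubule loss estimated visually across the concentration range.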

[5] = system: A10; experiment: Inhibition of tubulin in rat A10 cells assessed as thinning of microtubule network at 20 uM after 18 hrs by fluorescence microscopy; format: cell-based; how it was run: as §1
[6] = system: CCRF-CEM; experiment: Growth inhibition of human CCRF-CEM cells after 48 hrs by SRB assay; format: functional
[7] = system: K562; experiment: Growth inhibition of human K562 cells after 48 hrs by SRB assay; format: functional; conditions: K562, 48 h
[8] = system: MOLT-4; experiment: Growth inhibition of human MOLT4 cells after 48 hrs by SRB assay; format: functional; conditions: MOLT-4, 48 h
[9] = Growth inhibition of human […] cells after 48 hrs by SRB assay; format: functional
[10] = system: SR; experiment: Growth inhibition of human SR cells after 48 hrs by SRB assay; format: functional
How it was run: (§2)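 NCI human tumor cell line panel. Cells exposed for 48 h to five concentrations in a 10-fold serial dilution. Growth inhibition read as total cell protein by sulforhodamine B staining. GI50 calculated from log dose–response curves.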

[11] = system: A549; experiment: Growth inhibition of human A549 cells after 48 hrs by SRB assay; format: functional; conditions: A549, 48 h
[12] = system: EKVX; experiment: Growth inhibition of human EKVX cells after 48 hrs by SRB assay; format: functional
[13] = system: HOP-62; experiment: Growth inhibition of human HOP62 cells after 48 hrs by SRB assay; format: functional; conditions: HOP-62, 48 h
[14] = system: HOP-92; experiment: Growth inhibition of human HOP92 cells after 48 hrs by SRB assay; format: functional; conditions: HOP-92, 48 h
[15] = system: NCI-H226; experiment: Growth inhibition of human NCI-H226 cells after 48 hrs by SRB assay; format: functional; conditions: NCI-H226, 48 h
[16] = system: NCI-H23; experiment: Growth inhibition of human NCI-H23 cells after 48 hrs by SRB assay; format: functional; conditions: NCI-H23, 48 h
[17] = system: NCI-H322M; experiment: Growth inhibition of human NCI-H322M cells after 48 hrs by SRB assay; format: functional
[18] = system: NCI-H460; experiment: Growth inhibition of human NCI-H460 cells after 48 hrs by SRB assay; format: functional; conditions: NCI-H460, 48 h
[19] = system: NCI-H522; experiment: Growth inhibition of human NCI-H522 cells after 48 hrs by SRB assay; format: functional; conditions: NCI-H522, 48 h
[20] = system: COLO 205; experiment: Growth inhibition of human COLO205 cells after 48 hrs by SRB assay; format: functional; conditions: COLO 205, 48 h
[21] = system: HCC 2998; experiment: Growth inhibition of human HCC2998 cells after 48 hrs by SRB assay; format: functional; conditions: HCC 2998, 48 h
[22] = system: HCT-116; experiment: Growth inhibition of human HCT116 cells after 48 hrs by SRB assay; format: functional; conditions: HCT-116, 48 h
[23] = system: HCT-15; experiment: Growth inhibition of human HCT15 cells after 48 hrs by SRB assay; format: functional; conditions: HCT-15, 48 h
[24] = system: KM12; experiment: Growth inhibition of human KM12 cells after 48 hrs by SRB assay; format: functional; conditions: KM12, 48 h
[25] = system: SW-620; experiment: Growth inhibition of human SW620 cells after 48 hrs by SRB assay; format: functional; conditions: SW-620, 48 h; how it was run: as §2
[26] = system: SF-268; experiment: Growth inhibition of human SF268 cells after 48 hrs by SRB assay; format: functional; conditions: SF-268, 48 h
How it was run: (§3)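 This is the NCI cell-line panel. Cells are exposed for 48 h to five concentrations in 10-fold serial dilution. Growth is read by the SRB protein assay, and GI₅₀ is calculated from log dose–response curves.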

[27] = system: SF-295; experiment: Growth inhibition of human SF295 cells after 48 hrs by SRB assay; format: functional; conditions: SF-295, 48 h; how it was run: as §3
[28] = system: SF-539; experiment: Growth inhibition of human SF539 cells after 48 hrs by SRB assay; format: functional; conditions: SF-539, 48 h; how it was run: as §2
[29] = system: SNB-19; experiment: Growth inhibition of human SNB19 cells after 48 hrs by SRB assay; format: functional; conditions: SNB-19, 48 h; how it was run: as §2
[30] = system: U-251; experiment: Growth inhibition of human U251 cells after 48 hrs by SRB assay; format: functional; conditions: U-251, 48 h; how it was run: as §2
[31] = system: LOX IMVI; experiment: Growth inhibition of human LOXIMVI cells after 48 hrs by SRB assay; format: functional; how it was run: as §3
[32] = system: Malme-3M; experiment: Growth inhibition of human MALME-3M cells after 48 hrs by SRB assay; format: functional; how it was run: as §3
[33] = system: M14; experiment: Growth inhibition of human M14 cells after 48 hrs by SRB assay; format: functional; conditions: M14, 48 h; how it was run: as §3

Question: Which results are given for `COc1ccc(/C=C/C(=O)c2cc(OC)c(OC)c(OC)c2)cc1B(O)O`?
Answer: pIC50 [1]: 6.05; pIC50 [2]: 4.51; inhibition [3]: 56%; pEC50 [4]: 4.78; Activity [5]: Active; GI50 [6]: 2390 nM; GI50 [7]: 3460 nM; GI50 [8]: 3600 nM; GI50 [9]: 1120 nM; GI50 [10]: 2180 nM; GI50 [11]: 450 nM; GI50 [12]: 1310 nM; GI50 [13]: 98 nM; GI50 [14]: 380 nM; GI50 [15]: 4140 nM; GI50 [16]: 140 nM; GI50 [17]: 8440 nM; GI50 [18]: 28 nM; GI50 [19]: 200 nM; GI50 [20]: 2200 nM; GI50 [21]: 410 nM; GI50 [22]: 370 nM; GI50 [23]: < 10 nM; GI50 [24]: 15400 nM; GI50 [25]: 37 nM; GI50 [26]: 800 nM; GI50 [27]: 2730 nM; GI50 [28]: 35 nM; GI50 [29]: < 10 nM; GI50 [30]: 25 nM; GI50 [31]: 60 nM; GI50 [32]: 5490 nM; GI50 [33]: 1190 nM
